Experimental data as given in article PMC8268672 (Bioorganic Chemistry, 2021).
pEC50, pIC50: −log10 of the molar value. In brackets after ≈: the same amount, converted by molar mass. Like-named read-outs stand apart in the source and are kept apart here.

Assays:
[1] = system: Escherichia coli (ATCC 8739); assay: MIC, broth microdilution; assay type: cell-based; conditions: ATCC8739, read-out: Minimum inhibitory concentration (MIC), EC
In short: (§1)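 Broth microdilution per CLSI in Mueller-Hinton broth, using two-fold serial dilutions of test compound and reference drugs from 512 to 0.25. Bacterial broth cultures were grown 2-6 h to 0.5 McFarland turbidity, then diluted with sterile solution to the final inoculum. MIC is reported in µg/mL.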

[2] = system: Pseudomonas aeruginosa (MCCB 0035); assay: MIC, broth microdilution; assay type: cell-based; conditions: read-out: Minimum inhibitory concentration (MIC), PA
In short: as §1

[3] = system: Klebsiella aerogenes (NCIM-2098); assay: MIC, broth microdilution; assay type: cell-based; conditions: NCIM2098, read-out: Minimum inhibitory concentration (MIC), KA
In short: (§2)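 Antibacterial MICs by CLSI broth microdilution in Mueller-Hinton broth. Test compounds and standard drugs are serially diluted two-fold from 512 to 0.25. The bacterial broth culture is grown 2-6 h to a 0.5 McFarland turbidity, then adjusted with sterile solution to the final inoculum.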

[4] = system: Staphylococcus aureus (ATCC 29213); assay: MIC, broth microdilution; assay type: cell-based; conditions: ATCC29213, read-out: Minimum inhibitory concentration (MIC), SA
In short: as §2

[5] = system: Bacillus cereus (NCIM-2458); assay: MIC, broth microdilution; assay type: cell-based; conditions: NCIM2458, read-out: Minimum inhibitory concentration (MIC), BC
In short: as §1

[6] = system: Aspergillus niger (NCIM 2191); assay: MIC, broth microdilution; assay type: cell-based; conditions: NCIM2191, read-out: Minimum inhibitory concentration (MIC), AN
In short: (§3)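 Antifungal MICs by CLSI broth microdilution in Sabouraud liquid medium. Test compounds and standard drugs are serially diluted two-fold from 512 to 0.25. The fungal broth culture is grown 24 h at 35 °C to a 0.5 McFarland turbidity, then adjusted with sterile solution to the final inoculum.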

[7] = system: Candida albicans (NCIM 2087); assay: MIC, broth microdilution; assay type: cell-based; conditions: NCIM2087, read-out: Minimum inhibitory concentration (MIC), CA
In short: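 CLSI broth microdilution in Sabouraud liquid medium, with test compound two-fold serially diluted from 512 to 0.25. Fungal broth culture grown 24 h at 35 °C to 0.5 McFarland turbidity, then adjusted with sterile solution to a final […] inoculum. MIC expressed in µg/mL.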

[8] = system: Aspergillus fumigatus (NCIM 2081); assay: MIC, broth microdilution; assay type: cell-based; conditions: NCIM2081, read-out: Minimum inhibitory concentration (MIC), AF
In short: as §3

[9] = system: Cryptococcus neoformans (ATCC 9011); assay: MIC, broth microdilution; assay type: cell-based; conditions: ATCC9011, read-out: Minimum inhibitory concentration (MIC), CN
In short: as §3

[10] = system: Escherichia coli (ATCC 8739); assay: Agar disk diffusion, inhibition zone; assay type: cell-based; conditions: 100 µg/8 mm disc, triplicate, mean ± SD
In short: (§4)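 Agar disk diffusion on Mueller-Hinton agar plates seeded with a standard bacterial suspension. Test compound stock in DMSO, diluted with distilled water; 8 mm sterile filter-paper discs soaked in the solution. Ampicillin was the reference. Plates incubated at 35 °C for 24 h, in triplicate. Read-out is the average inhibition-zone diameter (mm) around each disc.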

[11] = system: Pseudomonas aeruginosa (MCCB 0035); assay: Agar disk diffusion, inhibition zone; assay type: cell-based; conditions: 100 µg/8 mm disc, triplicate, mean ± SD
[12] = system: Salmonella typhimurium (NCIM-2501); assay: Agar disk diffusion, inhibition zone; assay type: cell-based; conditions: 100 µg/8 mm disc, triplicate, mean ± SD
[13] = system: Klebsiella aerogenes (NCIM-2098); assay: Agar disk diffusion, inhibition zone; assay type: cell-based; conditions: 100 µg/8 mm disc, triplicate, mean ± SD
[14] = system: Staphylococcus aureus (ATCC 29213); assay: Agar disk diffusion, inhibition zone; assay type: cell-based; conditions: 100 µg/8 mm disc, triplicate, mean ± SD
In short: as §4

[15] = system: Bacillus cereus (NCIM-2458); assay: Agar disk diffusion, inhibition zone; assay type: cell-based; conditions: 100 µg/8 mm disc, triplicate, mean ± SD
[16] = system: Lactobacillus casei (NCIM-2651); assay: Agar disk diffusion, inhibition zone; assay type: cell-based; conditions: 100 µg/8 mm disc, triplicate, mean ± SD
[17] = system: Streptococcus pneumonia (ATCC 49619); assay: Agar disk diffusion, inhibition zone; assay type: cell-based; conditions: 100 µg/8 mm disc, triplicate, mean ± SD
[18] = system: Aspergillus niger (NCIM 2191); assay: Agar disk diffusion, inhibition zone; assay type: cell-based; conditions: 100 µg/8 mm disc, triplicate, mean ± SD
In short: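 For the fungal strain, discs soaked in test compound solution (DMSO stock diluted with distilled water) sat on seeded Mueller-Hinton agar. Clotrimazole was the reference. Incubation ran 48 h at 35 °C, in triplicate. Zone of growth inhibition recorded in mm as the mean diameter around each disc.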

[19] = system: Candida albicans (NCIM 2087); assay: Agar disk diffusion, inhibition zone; assay type: cell-based; conditions: 100 µg/8 mm disc, triplicate, mean ± SD
[20] = system: Aspergillus fumigatus (NCIM 2081); assay: Agar disk diffusion, inhibition zone; assay type: cell-based; conditions: 100 µg/8 mm disc, triplicate, mean ± SD
[21] = system: Cryptococcus neoformans (ATCC 9011); assay: Agar disk diffusion, inhibition zone; assay type: cell-based; conditions: 100 µg/8 mm disc, triplicate, mean ± SD
S. aureus DNA gyrase = S. aureus DNA gyrase (Staphylococcus aureus, UniProt P0A0K8+P20831); assay: DNA Gyrase inhibition assay; assay type: biochemical
Vaccinia virus = assay: microbe, parasite or virus in culture; assay type: cell-based; conditions: Orthopoxvirus vaccinia, HEL, read-out: Antiviral EC50, Vaccinia virus
Adeno virus-2 = assay: CPE reduction assay in HEL cells; assay type: cell-based; conditions: read-out: Antiviral EC50, Adeno virus-2
Human Coronavirus (229E) = assay: CPE reduction assay in HEL cells; assay type: cell-based; conditions: read-out: Antiviral EC50, Human Coronavirus (229E)
Para-influenza-3 virus = assay: CPE reduction assay in Vero cells; assay type: cell-based, Parainfluenza-3 virus; conditions: Vero, read-out: Antiviral EC50, Para-influenza-3 virus
Reovirus-1 = assay: CPE reduction assay in Vero cells; assay type: cell-based; conditions: read-out: Antiviral EC50, Reovirus-1
Sindbis virus = assay: CPE reduction assay in Vero cells; assay type: cell-based; conditions: read-out: Antiviral EC50, Sindbis virus
Coxsackie virus B4 = assay: CPE reduction assay in Vero cells; assay type: cell-based; conditions: Enterovirus B, read-out: Antiviral EC50, Coxsackie virus B4
Punta Toro virus = assay: CPE reduction assay in Vero cells; assay type: cell-based; conditions: read-out: Antiviral EC50, Punta Toro virus
Yellow Fever virus = assay: microbe, parasite or virus in culture; assay type: cell-based; conditions: Yellow fever virus, Vero, read-out: Antiviral EC50, Yellow Fever virus
[22] = system: Influenza A/H1N1 A/Ned/378/05; assay: CPE reduction assay in MDCK cells; assay type: cell-based; conditions: Influenza A virus
[23] = system: Influenza A/H3N2 A/HK/7/87; assay: CPE reduction assay in MDCK cells; assay type: cell-based; conditions: Influenza A virus
Influenza B B/Ned/537/05 = assay: CPE reduction assay in MDCK cells; assay type: cell-based; conditions: Influenza B virus, read-out: Antiviral EC50, Influenza B B/Ned/537/05, MTS
[24] = system: Human embryonic lung (HEL) cells; conditions: HEL cell cultures; microscopically detectable alteration of normal cell morphology
Vero cells = conditions: Vero cell cultures; microscopically detectable alteration of normal cell morphology
[25] = system: Madin Darby canine kidney (MDCK) cells; conditions: dog
MT4 cells = conditions: MT4 cell cultures; colorimetric MTT cell viability assay

Chain of S. aureus DNA gyrase (P20831 whole entry): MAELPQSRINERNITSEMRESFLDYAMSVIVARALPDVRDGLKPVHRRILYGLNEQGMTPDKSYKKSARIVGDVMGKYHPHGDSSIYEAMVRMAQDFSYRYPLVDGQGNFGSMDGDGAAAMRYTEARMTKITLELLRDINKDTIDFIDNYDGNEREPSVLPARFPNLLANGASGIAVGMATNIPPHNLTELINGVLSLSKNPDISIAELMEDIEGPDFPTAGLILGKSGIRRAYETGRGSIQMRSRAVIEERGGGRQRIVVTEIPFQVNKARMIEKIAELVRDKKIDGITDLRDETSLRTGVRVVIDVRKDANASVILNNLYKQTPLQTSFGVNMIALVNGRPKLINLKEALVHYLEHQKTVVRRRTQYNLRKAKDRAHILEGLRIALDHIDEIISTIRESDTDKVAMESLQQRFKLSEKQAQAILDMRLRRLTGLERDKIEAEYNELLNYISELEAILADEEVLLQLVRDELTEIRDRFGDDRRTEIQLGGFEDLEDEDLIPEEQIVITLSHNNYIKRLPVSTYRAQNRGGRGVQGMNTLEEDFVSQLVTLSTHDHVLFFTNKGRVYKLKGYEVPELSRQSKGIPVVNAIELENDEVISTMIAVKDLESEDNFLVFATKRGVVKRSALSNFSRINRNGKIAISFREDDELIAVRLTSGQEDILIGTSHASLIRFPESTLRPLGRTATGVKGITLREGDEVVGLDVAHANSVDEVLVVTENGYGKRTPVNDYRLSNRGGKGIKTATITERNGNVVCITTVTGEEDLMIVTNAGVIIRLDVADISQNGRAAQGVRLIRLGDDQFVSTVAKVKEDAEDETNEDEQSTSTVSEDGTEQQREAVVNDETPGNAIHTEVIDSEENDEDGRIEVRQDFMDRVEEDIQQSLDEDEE
Chain of S. aureus DNA gyrase (P0A0K8 whole entry): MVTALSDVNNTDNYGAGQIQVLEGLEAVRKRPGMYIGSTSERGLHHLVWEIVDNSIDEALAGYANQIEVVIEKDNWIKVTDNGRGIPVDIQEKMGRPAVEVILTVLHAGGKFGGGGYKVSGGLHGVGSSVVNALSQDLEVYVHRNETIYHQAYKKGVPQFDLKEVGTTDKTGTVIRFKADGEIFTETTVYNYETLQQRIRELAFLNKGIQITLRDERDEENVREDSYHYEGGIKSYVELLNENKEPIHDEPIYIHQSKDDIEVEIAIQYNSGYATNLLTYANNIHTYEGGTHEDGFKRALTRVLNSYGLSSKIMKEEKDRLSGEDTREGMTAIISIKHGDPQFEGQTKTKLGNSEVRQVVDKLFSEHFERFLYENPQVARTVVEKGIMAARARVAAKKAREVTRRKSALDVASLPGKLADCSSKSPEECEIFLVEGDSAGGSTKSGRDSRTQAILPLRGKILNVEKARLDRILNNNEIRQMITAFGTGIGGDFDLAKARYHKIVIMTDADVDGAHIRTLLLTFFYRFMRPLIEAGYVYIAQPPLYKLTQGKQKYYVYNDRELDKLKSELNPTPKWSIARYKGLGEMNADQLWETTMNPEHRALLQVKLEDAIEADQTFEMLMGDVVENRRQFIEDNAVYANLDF

Structure (SMILES)	MIC [1] [µg/mL]	MIC [2] [µg/mL]	MIC [3] [µg/mL]	MIC [4] [µg/mL]	MIC [5] [µg/mL]	MIC [6] [µg/mL]	MIC [7] [µg/mL]	MIC [8] [µg/mL]	MIC [9] [µg/mL]	Diameter of growth inhibition zone, EC [10] [mm]	Diameter of growth inhibition zone, PA [11] [mm]	Diameter of growth inhibition zone, ST [12] [mm]	Diameter of growth inhibition zone, KA [13] [mm]	Diameter of growth inhibition zone, SA [14] [mm]	Diameter of growth inhibition zone, BC [15] [mm]	Diameter of growth inhibition zone, LC [16] [mm]	Diameter of growth inhibition zone, SP [17] [mm]	Diameter of growth inhibition zone, AN [18] [mm]	Diameter of growth inhibition zone, CA [19] [mm]	Diameter of growth inhibition zone, AF [20] [mm]	other results
Cc1ccc(S(=O)(=O)N2C(=O)CSC2c2ccc(F)cc2)cc1 (stereo not shown) [5j, 2-(4-Fluorophenyl)-3-[(4-methylphenyl)sulfonyl]-1,3-thiazolidin-4-one]	2 (≈ 5.69 µM)	2 (≈ 5.69 µM)	16 (≈ 45.5 µM)	4 (≈ 11.4 µM)	8 (≈ 22.8 µM)	8 (≈ 22.8 µM)	4 (≈ 11.4 µM)	4 (≈ 11.4 µM)	4 (≈ 11.4 µM)	25.9 ± 0.32	25 ± 1.5	18 ± 0.3	14 ± 0.94	23 ± 1.1	18 ± 0.5	19 ± 0.5	10 ± 0.6	19 ± 0.6	21 ± 0.9	19 ± 1.2	Diameter of growth inhibition zone, CN [21]: 13 ± 1.5 mm; pIC50 (S. aureus DNA gyrase): 5.37
Cc1ccc(S(=O)(=O)N2C(=O)CSC2c2ccc(O)cc2)cc1 (stereo not shown) [5m, 2-(4-Hydroxyphenyl)-3-[(4-methylphenyl)sulfonyl]-1,3-thiazolidin-4-one]	16 (≈ 45.8 µM)	16 (≈ 45.8 µM)	64 (≈ 183 µM)	32 (≈ 91.6 µM)	64 (≈ 183 µM)	64 (≈ 183 µM)	32 (≈ 91.6 µM)	128 (≈ 366 µM)	64 (≈ 183 µM)	15.9 ± 0.23	15.2 ± 0.96	12 ± 0.4	10 ± 0.4	13 ± 0.63	10 ± 0.6	14 ± 0.64	12 ± 2.1	13 ± 0.6	15 ± 0.35	10 ± 1.2	Diameter of growth inhibition zone, CN [21]: 13 ± 1.4 mm; pEC50 (Vaccinia virus): < 4.00; pEC50 (Adeno virus-2): < 4.00; pEC50 (Human Coronavirus (229E)): < 4.00; pEC50 (Para-influenza-3 virus): < 4.00; pEC50 (Reovirus-1): < 4.00; pEC50 (Sindbis virus): < 4.00; pEC50 (Coxsackie virus B4): < 4.00; pEC50 (Punta Toro virus): < 4.00; pEC50 (Yellow Fever virus): < 4.00; pEC50 ([22]; read-out: Antiviral EC50, Influenza A/H1N1 A/Ned/378/05, MTS): < 4.00; pEC50 ([22]; read-out: Antiviral EC50, Influenza A/H1N1 A/Ned/378/05, visual CPE score): < 4.00; pEC50 ([23]; read-out: Antiviral EC50, Influenza A/H3N2 A/HK/7/87, MTS): < 4.00; pEC50 ([23]; read-out: Antiviral EC50, Influenza A/H3N2 A/HK/7/87, visual CPE score): < 4.00; pEC50 (Influenza B B/Ned/537/05): < 4.00; Minimum cytotoxic conc. [24]: >100 µM; Minimum cytotoxic conc. (Vero cells): >100 µM; Cytotoxicity, Minimum cytotoxic conc. [25]: >100 µM; Minimum cytotoxic conc. (MT4 cells): >125 µM
